In brackets after ≈: the same amount, converted by molar mass. Like-named read-outs stand apart in the source and are kept apart here. Marks after values point to notes of the source that are not given here.
Assays:
[1] = Thermogravimetric analysis; assay type: physicochemical; settings: TGA onset, nitrogen atmosphere, 10 °C.min^-1
[2] = Water solubility from saturated aqueous solution, UV quantification; assay type: physicochemical; settings: 25 °C, pure water; for solubility at 72 h: water, thermodynamic from solid
[3] = DPPH radical scavenging assay; settings: for DPPH radical scavenging (antioxidant) activity, in words: 30, 90 and 120 minutes of exposure to DPPH; for DPPH scavenging IC50: tested up to 1 mg.mL^-1, IC50 impossible to determine
Outline: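 DPPH (250 µL of 0.91 mmol/L in methanol) was combined with 20–80 µL of a test compound stock and made up to 4 mL with methanol. Samples stood in the dark at room temperature for 30, 90 and 120 min before absorbance was read at 517 nm. Controls were DPPH without compound and ascorbic acid as positive control. Activity = (A0−A1)/A0×100, and IC50 came from scavenging-versus-concentration fits, in triplicate.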

Raw 264.7 cells = assay: Cytotoxicity, resazurin metabolic conversion, Raw 264.7; assay type: cell-based, mouse; settings: for EC50: read-out: EC50, 50% decrease in cell viability
Outline: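 Mouse Raw 264.7 macrophages were kept in IMDM with 10% non-inactivated FBS and penicillin/streptomycin at 37 °C, 5% CO2. After 24 h attachment, cells received test compound at 1–5000 µM in full medium for 24 h. Resazurin (10% v/v) was added for the last 1 h, and resorufin absorbance was read at 570/600 nm relative to untreated cells. EC50 was fitted by non-linear least squares to a logistic model, from three independent experiments in triplicate.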

HaCaT cells = assay: Cytotoxicity, resazurin metabolic conversion, HaCaT; assay type: cell-based, human
Outline: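 HaCaT keratinocytes were grown in high-glucose DMEM with 4 mM glutamine, 10% heat-inactivated FBS and penicillin/streptomycin at 37 °C under 5% CO2. After 24 h attachment in 96-well plates, cells were exposed for 24 h to test compound (1–5000 µM) in full medium. Resazurin (10% v/v) was present for the final 2 h. Absorbance was read at 570/600 nm and normalised to untreated cells. EC50 came from a logistic least-squares fit of three independent experiments run in triplicate.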

[4] = system: Raw 264.7 macrophages stimulated with LPS; assay: Inhibition of LPS-induced NO production in macrophages; assay type: cell-based, mouse; settings: 100 μM and 50 μM, pre-treated 1 hour, LPS 1 μg.mL^-1
[5] = cited from earlier work
Vibrio fischeri = assay: Standard Microtox liquid-phase assay; assay type: cell-based, Vibrio fischeri (strain NRRL B-11177); settings: for EC50, luminescence inhibition: 30 min of exposure, 15 °C, Passino's classification; for Ecotoxicity rank among the cholinium-based salts: EC50 in mmol.L^-1, Figure 2
Outline: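 Vibrio fischeri NRRL B-11177 was tested by the standard 81.9% liquid-phase protocol at 15 °C. Aqueous dilutions (0–81.9 wt% of stock) were used, with stock concentration corrected for water content by Karl Fischer titration. Luminescence was read after 5, 15 and 30 min and compared with a blank. EC50 and 95% confidence intervals were fitted to a logistic equation by non-linear least squares.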

[6] = 25 °C; ref Queimada et al. 39; cited from earlier work
[7] = Homo sapiens, 24 h, read-out: EC50, 50% decrease in cell viability
[8] = Raw 264.7, 24 hours of exposure
[9] = read-out: EC50, 50% decrease in cell viability, 24 hours of exposure

With `C[N+](C)(C)CCO.C[N+](C)(C)CCO.O=c1oc2c(O)c([O-])cc3c(=O)oc4c(O)c([O-])cc1c4c23` [[Chol]2[Ell], di((2-hydroxyethyl)trimethylammonium) 3,8-dihydroxy-5,10-dioxo-5,10-dihydrochromeno[5,4,3-cde]chromene-2,7-bis(olate)] the “Temperature of decomposition (Td)” value [1] was 265 ºC, the “Temperature of decomposition (Td)” value ([1]; listed as [Chol]2 [Ell]) was 265.0 ºC and the “Water solubility ± std” value [2] was 622.97 ± 36.98 mM. For the same compound, the “DPPH radical scavenging (antioxidant) activity, in words” value [3] was “highest antioxidant activity”, the “Cell viability at maximum concentration achieved” value (Raw 264.7 cells; 125 µM, Raw 264.7) was “not observed a decrease in the cell viability” and the “Cell viability at maximum concentration achieved” value (HaCaT cells; 125 µM) was “not observed a decrease in the cell viability”. For the same compound, the “Effect on LPS-induced NO production” value [4] was “significantly inhibit the LPS-induced NO increase”.

For `O=C(O)c1ccccc1O` [salicylic acid, reference compound], the “Temperature of decomposition (Td)” value [1] was 183.9 ºC and the “DPPH scavenging IC50” value [3] was greater than 1000 µg/mL.

With `COc1cc(C(=O)O)ccc1O` [vanillic acid, reference compound] the “Temperature of decomposition (Td)” value [1] was 233.7 ºC.

In the case of `C[N+](C)(C)CCO.[Cl-]` [cholinium chloride, Cholinium chloride], the Decomposition temperature [5] is given as “circa 305 ºC”.

For `C[N+](C)(C)CCO.O=C([O-])/C=C/c1ccc(O)c(O)c1` [[Chol][Caf], (2-hydroxyethyl) trimethylammonium (E)-3-(3,4-dihydroxyphenyl)acrylate], the “Effect on LPS-induced NO production” value [4] was “significantly inhibit the LPS-induced NO increase”.

For `C[N+](C)(C)CCO.O=C([O-])c1cc(O)c(O)c(O)c1` [[Chol][Gal], (2-hydroxyethyl) trimethylammonium 3,4,5-trihydroxybenzoate], the “Temperature of decomposition (Td)” value [1] was 185.3 ºC, the “Water solubility ± std” value [2] was 2402.27 ± 6.09 mM and the “EC50, luminescence inhibition” value (Vibrio fischeri) was greater than 1000 µg/mL. The “Ecotoxicity rank among the cholinium-based salts” value (Vibrio fischeri) was “less toxic” and the “Effect on LPS-induced NO production” value [4] was “neither [Chol][Gal] nor gallic acid decrease the LPS-induced NO production”.

In the case of `O=C(O)/C=C/c1ccc(O)c(O)c1` [caffeic acid, reference compound], the solubility at 72 h [2] is reported as 3.84 ± 0.04 mM (≈ 692 µg/mL), the EC50 (Raw 264.7 cells; Mus musculus, RAW264.7, 24 h) is reported as 2000 µM and the EC50 (HaCaT cells; [7]) is reported as 1800 µM.

With `O=C(O)/C=C/c1ccc(O)c(O)c1` [[Chol][Caf], (2-hydroxyethyl) trimethylammonium (E)-3-(3,4-dihydroxyphenyl)acrylate] the EC50 (Raw 264.7 cells; [8]) was 2340 µM and the EC50 (HaCaT cells; [9]) was 1790 µM.

In the case of `O=C(O)c1cc(O)c(O)c(O)c1` [gallic acid, 3,4,5-trihydroxybenzoic acid, reference compound], the “Temperature of decomposition (Td)” value [1] is reported as 262.5 ºC, the solubility at 72 h [2] is reported as 71.3 ± 2.7 mM (≈ 12100 µg/mL) and the EC50 (Raw 264.7 cells; Mus musculus, RAW264.7, 24 h) is reported as 591 µM. The EC50 (HaCaT cells; [7]) was 267 µM and the “Effect on LPS-induced NO production” value [4] was “neither [Chol][Gal] nor gallic acid decrease the LPS-induced NO production”.

`O=C(O)c1cc(O)c(O)c(O)c1` [[Chol][Gal], (2-hydroxyethyl) trimethylammonium 3,4,5-trihydroxybenzoate] gave an EC50 (Raw 264.7 cells; [8]) of 836 µM and an EC50 (HaCaT cells; [9]) of 304 µM.

In the case of `O=c1oc2c(O)c(O)cc3c(=O)oc4c(O)c(O)cc1c4c23` [ellagic acid, reference compound], the “Temperature of decomposition (Td)” value [1] is given as 472.6 ºC and the “Water solubility ± std” value [6] is given as 1.26E-02 ± 3.31E-04 ^b mmol.L^-1.

In the case of `COc1cc(C(=O)[O-])ccc1O.C[N+](C)(C)CCO` [[Chol][Van], (2-hydroxyethyl) trimethylammonium 4-hydroxy-3-methoxybenzoate], the “Temperature of decomposition (Td)” value [1] is reported as 186.8 ºC, the “DPPH radical scavenging (antioxidant) activity, in words” value [3] is reported as “significantly higher DPPH radical scavenging activity than vanillic acid” and the “EC50, luminescence inhibition” value (Vibrio fischeri) is reported as greater than 1000 µg/mL.

For `COc1cc(C(=O)[O-])cc(OC)c1O.C[N+](C)(C)CCO` [[Chol][Syr], (2-hydroxyethyl) trimethylammonium 4-hydroxy-3,5-dimethoxybenzoate], the “Temperature of decomposition (Td)” value [1] was 178.9 ºC and the “Water solubility ± std” value [2] was 2793.71 ± 17.98 mM.

With `C[N+](C)(C)CCO.O=C([O-])c1ccccc1O` [[Chol][Sal], (2-hydroxyethyl) trimethylammonium 2-hydroxybenzoate, reference compound] the “Temperature of decomposition (Td)” value [1] was 226.0 ºC, the “Water solubility ± std” value [2] was “Completely miscible” and the “DPPH scavenging IC50” value [3] was greater than 1000 µg/mL. For the same compound, the “Ecotoxicity rank among the cholinium-based salts” value (Vibrio fischeri) was “most toxic”.

Source: article PMC5330449 (ACS sustainable chemistry & engineering, 2015)
